Active and inactive are the calls of the source. The rule behind the calls is not given here.
Legend:
[1] = system: Rattus norvegicus; assay: Toxicity in Sprague-Dawley rat assessed as suppression of thyroid hormone axis measured by decrease in serum TSH level at 1 mg/kg, po after 7 weeks; assay type: organism-based; design: dose 1 mg/kg, route oral; conditions: in vivo, 1176 h
Procedure, shortened: (§1)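 Male SD rats (n = 5–6 per group; baseline group n = 8) given vehicle (0.5% CMC/1% Lutrol F68) or drug orally once daily. One group per cohort weighed and killed by decapitation without anesthesia after 1, 2, 4 and 7 weeks. Trunk-blood serum assayed for total/free T3 and T4; TSH by [125I] radioimmunoassay with magnetic separation. Pituitary TSHβ mRNA also measured.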

[2] = system: Rattus norvegicus; assay: Toxic cardiac effect on Sprague-Dawley rat assessed as increase in first derivative of left ventricular pressure at >= 1 mg/kg/day, po for 7 days; assay type: toxicity, organism-based, Heart left ventricle; design: route oral; conditions: in vivo, 168 h
Procedure, shortened: (§2)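 Male SD rats (n = 6 per group) dosed daily by oral gavage for 7 days; vehicle group included. On day 7, rats anesthetized with isoflurane; catheter-tip transducer inserted into left ventricle via right carotid artery. LV pressure, LV dP/dt and heart rate (lead I ECG) recorded digitally. Systolic/diastolic aortic pressure taken by retracting catheter into proximal aorta.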

[3] = system: Rattus norvegicus; assay: Toxicity in Sprague-Dawley rat assessed as suppression of thyroid hormone axis measured by assessed as decrease in total […]-L-thyronine level at 1 mg/kg, po after 7 weeks; assay type: organism-based; design: dose 1 mg/kg, route oral; conditions: in vivo, 1176 h; procedure, shortened: as §1
[4] = system: Rattus norvegicus; assay: Toxic cardiac effect in Sprague-Dawley rat assessed as increase in heart weight at 1 mg/kg/day, po; assay type: toxicity, organism-based; design: route oral; conditions: in vivo
[5] = system: Rattus norvegicus; assay: Toxicity in Sprague-Dawley rat assessed as suppression of thyroid hormone axis measured by decrease in TSH-beta mRNA level at 1 mg/kg, po after 7 weeks; assay type: organism-based; design: dose 1 mg/kg, route oral; conditions: in vivo, 1176 h; procedure, shortened: as §1
[6] = system: Rattus norvegicus; assay: Toxic cardiac effect in Sprague-Dawley rat assessed as increase in heart rate at 1 mg/kg/day, po; assay type: toxicity, organism-based; design: route oral; conditions: in vivo; procedure, shortened: as §2
[7] = system: Mus musculus; assay: Reduction in total […]-L-thyronine level in po dosed diet-induced obese C57BL/6 mouse; assay type: functional, organism-based
Procedure, shortened: (§3)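 Male C57BL/6 mice, about 4 weeks old, fed a high-fat diet (60% kcal fat) for about 170 days. Assigned to groups (n = 8) matched for cholesterol and body weight. Dosed orally once daily in 0.5% CMC/1% Lutrol F68 for 2 weeks. Baseline blood taken by tail nick. At end, cardiac-puncture blood used for cholesterol, TGs, glucose and thyroid hormones; liver weighed and hepatic TGs measured.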

[8] = system: Rattus norvegicus; assay: Toxicity in Sprague-Dawley rat assessed as suppression of thyroid hormone axis measured by decrease in TSH-beta mRNA level at 0.1 mg/kg, po after 7 weeks; assay type: organism-based; design: dose 0.1 mg/kg, route oral; conditions: in vivo, 1176 h; procedure, shortened: as §1
[9] = system: Mus musculus; assay: Reduction in plasma cholesterol level in po dosed diet-induced obese C57BL/6 mouse after 2 weeks; assay type: functional; design: scale not given: the % may be the effect or the level left; procedure, shortened: as §3
[10] = system: Mus musculus; assay: Decrease in cholesterol level in wild-type C57BL/6 mouse at 0.5 mg/kg/day once daily for 7 days; assay type: functional, organism-based
[11] = system: Mus musculus; assay: Decrease in cholesterol level in LDLR deficient C57BL/6 mouse at 5 mg/kg/day once daily for 7 days; assay type: functional, organism-based
[12] = system: Rattus norvegicus; assay: Effect on malic enzyme mRNA expression in po dosed Sprague-Dawley rat liver; assay type: functional, organism-based; conditions: TDE = time-dependent effect
Procedure, shortened: (§4)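 Killed 3, 8 and 24 h post-dose under 2.5% isoflurane. Pituitary and thyroid snap-frozen; liver, heart, soleus, spleen and kidney freeze-clamped. mRNA by quantitative real-time PCR, expressed as fold-change vs vehicle.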

[13] = system: Rattus norvegicus; assay: Toxic cardiac effect in Sprague-Dawley rat assessed as increase in first derivative of left ventricular pressure at 1 mg/kg/day, po; assay type: toxicity, organism-based, Heart left ventricle; design: route oral; conditions: in vivo; procedure, shortened: as §2
[14] = system: Mus musculus; assay: Effect on hepatic LDLR mRNA level in LDLR deficient C57BL/6 mouse at 0.5 mg/kg/day once daily for 7 days; assay type: functional
[15] = system: Rattus norvegicus; assay: Effect on SREBP-1c mRNA expression in po dosed Sprague-Dawley rat liver; assay type: functional, organism-based; conditions: TDE = time-dependent effect
[16] = system: Mus musculus; assay: Reduction in total 3,5,3',5'-tetraiodo-L-thyronine level in po dosed diet-induced obese C57BL/6 mouse; assay type: functional, organism-based; procedure, shortened: as §3
[17] = system: Rattus norvegicus; assay: Toxicity in Sprague-Dawley rat assessed as suppression of thyroid hormone axis measured by decrease in free 3,5,3',5'-tetraiodo-L-thyronine level at 1 mg/kg, po after 7 weeks; assay type: organism-based; design: dose 1 mg/kg, route oral; conditions: in vivo, 1176 h; procedure, shortened: as §1
[18] = system: Mus musculus; assay: Effect on hepatic LDLR mRNA level in wild-type C57BL/6 mouse at 0.5 mg/kg/day once daily for 7 days; assay type: functional
[19] = system: Mus musculus; assay: Decrease in cholesterol level in LDLR deficient C57BL/6 mouse at 0.5 mg/kg/day once daily for 7 days; assay type: functional, organism-based
[20] = system: Rattus norvegicus; assay: Toxicity in Sprague-Dawley rat assessed as suppression of thyroid hormone axis measured by decrease in serum TSH level at 0.1 mg/kg, po after 7 weeks; assay type: organism-based; design: dose 0.1 mg/kg, route oral; conditions: in vivo, 1176 h; procedure, shortened: as §1
[21] = system: Mus musculus; assay: Decrease in body weight in diet-induced obese C57BL/6 mouse at 0.03 mg/kg, po; assay type: functional; design: scale not given: the % may be the effect or the level left
[22] = system: Rattus norvegicus; assay: Toxic cardiac effect on Sprague-Dawley rat assessed as decrease in body weight gain at 1 mg/kg/day, po; assay type: toxicity, organism-based; design: route oral; scale not given: the % may be the effect or the level left; conditions: in vivo
[23] = system: Rattus norvegicus; assay: Toxicity in Sprague-Dawley rat assessed as suppression of thyroid hormone axis measured by decrease in total […]-L-thyronine level at 0.1 mg/kg, po after 7 weeks; assay type: organism-based; design: dose 0.1 mg/kg, route oral; conditions: in vivo, 1176 h
[24] = system: Mus musculus; assay: Decrease in cholesterol level in wild-type C57BL/6 mouse at 5 mg/kg/day once daily for 7 days; assay type: functional, organism-based
[25] = system: Rattus norvegicus; assay: Effect on LDLR mRNA expression in po dosed Sprague-Dawley rat liver; assay type: functional, organism-based; conditions: TDE = time-dependent effect
[26] = system: Rattus norvegicus; assay: Effect on type 1 iodothyronine deiodinase mRNA expression in po dosed Sprague-Dawley rat liver; assay type: functional, organism-based; conditions: TDE = time-dependent effect; procedure, shortened: as §4
[27] = system: Rattus norvegicus; assay: Toxicity in Sprague-Dawley rat assessed as suppression of thyroid hormone axis measured by decrease in free 3,5,3',5'-triiodo-L-thyronine level at 0.1 mg/kg, po after 7 weeks; assay type: organism-based; design: dose 0.1 mg/kg, route oral; conditions: in vivo, 1176 h; procedure, shortened: as §1
[28] = system: Rattus norvegicus; assay: Toxic cardiac effect on Sprague-Dawley rat assessed as increase in systolic aortic pressure at >= 1 mg/kg/day, po for 7 days; assay type: toxicity, organism-based; design: route oral; conditions: in vivo, 168 h; procedure, shortened: as §2
[29] = system: Rattus norvegicus; assay: Toxicity in Sprague-Dawley rat assessed as suppression of thyroid hormone axis measured by decrease in free 3,5,3',5'-triiodo-L-thyronine level at 1 mg/kg, po after 7 weeks; assay type: organism-based; design: dose 1 mg/kg, route oral; conditions: in vivo, 1176 h; procedure, shortened: as §1
[30] = system: Rattus norvegicus; assay: Toxicity in Sprague-Dawley rat assessed as suppression of thyroid hormone axis measured by decrease in free 3,5,3',5'-tetraiodo-L-thyronine level at 0.1 mg/kg, po after 7 weeks; assay type: organism-based; design: dose 0.1 mg/kg, route oral; conditions: in vivo, 1176 h; procedure, shortened: as §1
[31] = system: Mus musculus; assay: Decrease in liver weight in po dosed diet-induced obese C57BL/6 mouse after 14 days; assay type: functional; design: scale not given: the % may be the effect or the level left
Procedure, shortened: (§5)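 DIO mice were male C57BL/6 fed a 60%-fat (by kcal) diet from about 4 weeks of age for about 170 days. They were grouped (n = 8) to match cholesterol and body weight. Dosing was oral, once daily for 2 weeks, in 0.5% CMC/1% Lutrol F68. At kill, blood was taken by cardiac puncture for plasma TGs. The liver was removed and weighed, and hepatic TGs were measured.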

[32] = organism: Rattus norvegicus; assay: Reduction in plasma cholesterol level in cholesterol fed Sprague-Dawley rat; assay type: functional
[33] = system: Rattus norvegicus; assay: Toxicity in Sprague-Dawley rat assessed as suppression of thyroid hormone axis measured by decrease in total 3,5,3',5'-tetraiodo-L-thyronine level at 1 mg/kg, po after 7 weeks; assay type: organism-based; design: dose 1 mg/kg, route oral; conditions: in vivo, 1176 h
[34] = system: Mus musculus; assay: Increase in heart weight in po dosed diet-induced obese C57BL/6 mouse; assay type: functional, organism-based
[35] = system: Mus musculus; assay: Reduction in blood glucose level in po dosed diet-induced obese C57BL/6 mouse; assay type: functional, organism-based; procedure, shortened: as §3
[36] = system: Rattus norvegicus; assay: Toxic cardiac effect on Sprague-Dawley rat assessed as increase in heart rate at >= 1 mg/kg/day, po for 7 days; assay type: toxicity, organism-based; design: route oral; conditions: in vivo, 168 h; procedure, shortened: as §2
[37] = system: Rattus norvegicus; assay: Toxicity in Sprague-Dawley rat assessed as suppression of thyroid hormone axis measured by decrease in total 3,5,3',5'-tetraiodo-L-thyronine level at 0.1 mg/kg, po after 7 weeks; assay type: organism-based; design: dose 0.1 mg/kg, route oral; conditions: in vivo, 1176 h
[38] = system: Mus musculus; assay: Decrease in liver triglyceride level in po dosed diet-induced obese C57BL/6 mouse after 14 days; assay type: functional; design: scale not given: the % may be the effect or the level left; procedure, shortened: as §5

CC(C)c1cc(Oc2c(Cl)cc(CC(=O)O)cc2Cl)ccc1O
Activity [1]: Active
Activity [2]: Active
Activity [3]: Active
Activity [4]: Active
Activity [5]: Active
Activity [6]: Active
Activity [7]: Active
Activity [8]: Active
Activity [9]: 67%
Activity [10]: Active
Activity [11]: inactive
Activity [12]: tde
Activity [13]: Active
Activity [14]: -10.6%
Activity [15]: tde
Activity [16]: Active
Activity [17]: Active
Activity [18]: -55.8%
Activity [19]: inactive
Activity [20]: Active
Activity [21]: 3%
Activity [22]: 61%
Activity [23]: Active
Activity [24]: Active
Activity [25]: tde
Activity [26]: tde
Activity [27]: Active
Activity [28]: Active
Activity [29]: Active
Activity [30]: Active
Activity [31]: 33%
ED50 [32]: 0.05 mg/kg
Activity [33]: Active
Activity [34]: Active
Activity [35]: Active
Activity [36]: Active
Activity [37]: Active
Activity [38]: 33%

From ChEMBL document CHEMBL1156517, “Targeting thyroid hormone receptor-beta agonists to the liver reduces cholesterol and triglycerides and improves the therapeutic index” (Proc Natl Acad Sci U S A, 2007)
